# According to article PMC3000613 (Biochemistry, 2010):
# Columns and labels:
# [1] = system: MBP-sAnk1_29–155 / GST-Obsc6231–6260; format: binding, rat; conditions: for molar excess of peptide over sAnk1 needed to inhibit binding by 50%: binding of GST-Obsc6231–6260 construct to sAnk1, 1 µM MBP-sAnk1, SPR
# Method in brief: (§1)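 Each GST-obscurin fusion was expressed in BL21* pLysS cells (1 mM IPTG, 4 h), affinity-purified, and captured by anti-GST on a CM5 SPR chip. 1 µM MBP-sAnk1 was pre-mixed with synthetic 6316–6345 or 6231–6260 oligopeptide at varying relative molar amounts, then flowed over the chip. Inhibition constant = reciprocal of the peptide:sAnk1 concentration ratio blocking maximal binding by 50%.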
# MBP-sAnk1_29–155 [2] = test: SPR direct binding of GST-obscurin constructs to MBP-sAnk1; set-up: species or system rat; conditions: GST fusion constructs vs MBP-sAnk1_29–155
# Method in brief: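 GST-obscurin constructs, expressed in BL21* pLysS cells (1 mM IPTG, 4 h) and affinity-purified, were captured by anti-GST on a CM5 chip. MBP-sAnk1 was applied over a wide concentration range. Signal from a GST-only chip and a buffer blank was subtracted. Kinetic rate constants and KD came from 1:1 binding model fits.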
# [3] = system: MBP-sAnk1_29–155 / GST-Obsc6316–6345; set-up: species or system rat; conditions: binding to GST-Obsc6316–6345
# Method in brief: as §1
# MBP-sAnk1_29–155 [4] = test: SPR competition, oligopeptide inhibition of MBP-sAnk1 binding; set-up: species or system rat; conditions: binding of MBP-sAnk1_29–155 to either GST-Obsc6316–6345 or GST-Obsc6231–6260
Substance,molar excess of peptide over sAnk1 needed to inhibit binding by 50% [1],"Ratio of inhibition constants, 6316–6345 to 6231–6260 oligopeptide ([1]; binding to GST-Obsc6231–6260)",binding to sAnk1 by SPR (in words) (MBP-sAnk1_29–155 [2]),"Ratio of inhibition constants, 6316–6345 to 6231–6260 oligopeptide [3]",relative inhibition of binding vs 6231–6260 oligopeptide (MBP-sAnk1_29–155 [4])
"Obsc6316–6345 oligopeptide: synthetic oligopeptide containing obscurin residues 6316–6345 (GAAWPGAGTGELLWDVHSHVVRETTQRTYT; UniProt Q5VST9 6316-6345, looked up, fragment)",~ 2 fold molar excess,3.29,no significant difference in binding between Obsc6316–6436 and Obsc6316–6345,3.00,~ 3 fold
Obsc6231–6260 oligopeptide: synthetic oligopeptide containing obscurin residues 6231–6260,~ 6 fold molar excess,–,–,–,–
